Assay results from ChEMBL document CHEMBL4689842, “EUbOPEN Chemogenomics Library wave 1” (2021).

Tested on: Fibroblast
Assay: Multiplex assay against human fibroblast
Type: toxicity, cell-based
Summary of the method: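 Hoechst33342, BioTracker Green Microtubule Cytoskeleton Dye, MitoTracker Red and Annexin V Alexa Fluor 680 were added to live cells at seeding, and imaging on a CQ1 microscope at 37°C and 5% CO2 followed compound addition. Gating by CellPathfinder machine learning separated cells into Hoechst high-intensity objects or normal cells, then normal cells into healthy, pyknosed or fragmented nuclei, then pyknosed cells into mitotic or apoptotic. Per cents of healthy-nucleus cells are reported for the tubulin, mitochondrial-mass and membrane-permeability phenotypes.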

[1] = 12 h, 1 µM, compound concentration 1 uM, replicate 1
[2] = 12 h, 1 µM, compound concentration 1 uM, replicate 2
[3] = 12 h, 10 µM, compound concentration 10 uM, replicate 1
[4] = 12 h, 10 µM, compound concentration 10 uM, replicate 2
[5] = 24 h, 1 µM, compound concentration 1 uM, replicate 1
[6] = 24 h, 1 µM, compound concentration 1 uM, replicate 2
[7] = 24 h, 10 µM, compound concentration 10 uM, replicate 1
[8] = 24 h, 10 µM, compound concentration 10 uM, replicate 2
[9] = 48 h, 1 µM, compound concentration 1 uM, replicate 1
[10] = 48 h, 1 µM, compound concentration 1 uM, replicate 2
[11] = 48 h, 10 µM, compound concentration 10 uM, replicate 1
[12] = 48 h, 10 µM, compound concentration 10 uM, replicate 2

In the case of CC(C)OC(=O)N1CCC(Oc2ncnc3c2cnn3-c2ccc(S(C)(=O)=O)cc2F)CC1, the “Population Apoptotic (%)” value [1] is reported as 64%, the “Population Fragmented Nuclei (%)” value [1] is reported as 27% and the “Population Healthy Nuclei (%)” value [1] is reported as 50%. The “Population Hoechst High Intensity Objects (%)” value [1] was 13%, the “Population Membrane Permeable-Phenotype (%)” value [1] was 27% and the “Population Mitochondria Different-Phenotype (%)” value [1] was 0%. For the same molecule, the “Population Mitotic Cells (%)” value [1] was 35%, the “Population Normal (%)” value [1] was 86% and the “Population Pyknosed Nuclei (%)” value [1] was 22%. For the same molecule, the “Population Tubulin-Different-Phenotype (%)” value [1] was 24%, the “Total Cell Count” value [1] was 86 and the “Population Apoptotic (%)” value [2] was 33%. The “Population Fragmented Nuclei (%)” value [2] was 5%, the “Population Healthy Nuclei (%)” value [2] was 91% and the “Population Hoechst High Intensity Objects (%)” value [2] was 7%. For the same molecule, the “Population Membrane Permeable-Phenotype (%)” value [2] was 4%, the “Population Mitochondria Different-Phenotype (%)” value [2] was 8% and the “Population Mitotic Cells (%)” value [2] was 66%. The “Population Normal (%)” value [2] was 92%, the “Population Pyknosed Nuclei (%)” value [2] was 3% and the “Population Tubulin-Different-Phenotype (%)” value [2] was 7%. The “Total Cell Count” value [2] was 97, the “Population Apoptotic (%)” value [3] was 58% and the “Population Fragmented Nuclei (%)” value [3] was 21%. For the same molecule, the “Population Healthy Nuclei (%)” value [3] was 43%, the “Population Hoechst High Intensity Objects (%)” value [3] was 10% and the “Population Membrane Permeable-Phenotype (%)” value [3] was 17%. For the same molecule, the “Population Mitochondria Different-Phenotype (%)” value [3] was 22%, the “Population Mitotic Cells (%)” value [3] was 41% and the “Population Normal (%)” value [3] was 89%. For the same molecule, the “Population Pyknosed Nuclei (%)” value [3] was 34%, the “Population Tubulin-Different-Phenotype (%)” value [3] was 58% and the “Total Cell Count” value [3] was 164. The “Population Apoptotic (%)” value [4] was 18%, the “Population Fragmented Nuclei (%)” value [4] was 5% and the “Population Healthy Nuclei (%)” value [4] was 77%. The “Population Hoechst High Intensity Objects (%)” value [4] was 6%, the “Population Membrane Permeable-Phenotype (%)” value [4] was 0% and the “Population Mitochondria Different-Phenotype (%)” value [4] was 5%. The “Population Mitotic Cells (%)” value [4] was 81%, the “Population Normal (%)” value [4] was 93% and the “Population Pyknosed Nuclei (%)” value [4] was 16%. For the same molecule, the “Population Tubulin-Different-Phenotype (%)” value [4] was 28%, the “Total Cell Count” value [4] was 72 and the “Population Apoptotic (%)” value [5] was 66%. For the same molecule, the “Population Fragmented Nuclei (%)” value [5] was 20%, the “Population Healthy Nuclei (%)” value [5] was 58% and the “Population Hoechst High Intensity Objects (%)” value [5] was 13%. The “Population Membrane Permeable-Phenotype (%)” value [5] was 33%, the “Population Mitochondria Different-Phenotype (%)” value [5] was 4% and the “Population Mitotic Cells (%)” value [5] was 33%. The “Population Normal (%)” value [5] was 86%, the “Population Pyknosed Nuclei (%)” value [5] was 20% and the “Population Tubulin-Different-Phenotype (%)” value [5] was 45%. For the same molecule, the “Total Cell Count” value [5] was 83, the “Population Apoptotic (%)” value [6] was 50% and the “Population Fragmented Nuclei (%)” value [6] was 4%. For the same molecule, the “Population Healthy Nuclei (%)” value [6] was 86%, the “Population Hoechst High Intensity Objects (%)” value [6] was 2% and the “Population Membrane Permeable-Phenotype (%)” value [6] was 5%. The “Population Mitotic Cells (%)” value [6] was 50%, the “Population Normal (%)” value [6] was 97% and the “Population Pyknosed Nuclei (%)” value [6] was 8%. The “Population Tubulin-Different-Phenotype (%)” value [6] was 9%, the “Total Cell Count” value [6] was 116 and the “Population Apoptotic (%)” value [7] was 43%. The “Population Fragmented Nuclei (%)” value [7] was 24%, the “Population Healthy Nuclei (%)” value [7] was 48% and the “Population Hoechst High Intensity Objects (%)” value [7] was 12%. For the same molecule, the “Population Membrane Permeable-Phenotype (%)” value [7] was 30%, the “Population Mitochondria Different-Phenotype (%)” value [7] was 16% and the “Population Mitotic Cells (%)” value [7] was 56%. The “Population Normal (%)” value [7] was 87%, the “Population Pyknosed Nuclei (%)” value [7] was 27% and the “Population Tubulin-Different-Phenotype (%)” value [7] was 72%. For the same molecule, the “Total Cell Count” value [7] was 156, the “Population Apoptotic (%)” value [8] was 33% and the “Population Fragmented Nuclei (%)” value [8] was 5%. For the same molecule, the “Population Healthy Nuclei (%)” value [8] was 87%, the “Population Hoechst High Intensity Objects (%)” value [8] was 2% and the “Population Membrane Permeable-Phenotype (%)” value [8] was 1%. The “Population Mitochondria Different-Phenotype (%)” value [8] was 2%, the “Population Mitotic Cells (%)” value [8] was 66% and the “Population Normal (%)” value [8] was 97%. For the same molecule, the “Population Pyknosed Nuclei (%)” value [8] was 6%, the “Population Tubulin-Different-Phenotype (%)” value [8] was 31% and the “Total Cell Count” value [8] was 93. For the same molecule, the “Population Apoptotic (%)” value [9] was 77%, the “Population Fragmented Nuclei (%)” value [9] was 35% and the “Population Healthy Nuclei (%)” value [9] was 52%. For the same molecule, the “Population Hoechst High Intensity Objects (%)” value [9] was 25%, the “Population Membrane Permeable-Phenotype (%)” value [9] was 28% and the “Population Mitochondria Different-Phenotype (%)” value [9] was 0%. The “Population Mitotic Cells (%)” value [9] was 22%, the “Population Normal (%)” value [9] was 74% and the “Population Pyknosed Nuclei (%)” value [9] was 12%. The “Population Tubulin-Different-Phenotype (%)” value [9] was 35%, the “Total Cell Count” value [9] was 99 and the “Population Apoptotic (%)” value [10] was 0%. The “Population Fragmented Nuclei (%)” value [10] was 25%, the “Population Healthy Nuclei (%)” value [10] was 74% and the “Population Hoechst High Intensity Objects (%)” value [10] was 13%. For the same molecule, the “Population Membrane Permeable-Phenotype (%)” value [10] was 31%, the “Population Mitochondria Different-Phenotype (%)” value [10] was 2% and the “Population Mitotic Cells (%)” value [10] was 0%. The “Population Normal (%)” value [10] was 86%, the “Population Pyknosed Nuclei (%)” value [10] was 0% and the “Population Tubulin-Different-Phenotype (%)” value [10] was 44%. For the same molecule, the “Total Cell Count” value [10] was 73, the “Population Apoptotic (%)” value [11] was 46% and the “Population Fragmented Nuclei (%)” value [11] was 24%. The “Population Healthy Nuclei (%)” value [11] was 51%, the “Population Hoechst High Intensity Objects (%)” value [11] was 17% and the “Population Membrane Permeable-Phenotype (%)” value [11] was 29%. For the same molecule, the “Population Mitochondria Different-Phenotype (%)” value [11] was 14%, the “Population Mitotic Cells (%)” value [11] was 53% and the “Population Normal (%)” value [11] was 82%. For the same molecule, the “Population Pyknosed Nuclei (%)” value [11] was 23%, the “Population Tubulin-Different-Phenotype (%)” value [11] was 73% and the “Total Cell Count” value [11] was 143. For the same molecule, the “Population Apoptotic (%)” value [12] was 66%, the “Population Fragmented Nuclei (%)” value [12] was 22% and the “Population Healthy Nuclei (%)” value [12] was 73%. The “Population Hoechst High Intensity Objects (%)” value [12] was 7%, the “Population Membrane Permeable-Phenotype (%)” value [12] was 14% and the “Population Mitochondria Different-Phenotype (%)” value [12] was 4%. For the same molecule, the “Population Mitotic Cells (%)” value [12] was 33%, the “Population Normal (%)” value [12] was 92% and the “Population Pyknosed Nuclei (%)” value [12] was 3%. The “Population Tubulin-Different-Phenotype (%)” value [12] was 44% and the “Total Cell Count” value [12] was 99.
